Assay [1] relates to Nucleic Acid. The experiment in a line: Binding affinity to calf thymus DNA assessed as change in melting temperature at compound to DNA molar ratio of 1:5 at pH 7 after 18 hrs at 37 degC by thermal denaturation assay. The class given is nucleic-acid assay. The following applies: Bos taurus.
Assay [2] relates to A-375. The experiment in a line: Cytotoxicity against human A375 cells assessed as cell viability at 4 uM after 24 hrs by real time cell analyzer. The following applies: A-375, 24 h, read-out: Activity. The class given is functional. The gist of the method: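 A375 cell viability was measured after exposure to compound at 4 µM, with percent viability reported.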
Assay [3] concerns A2780. The experiment in a line: Cytotoxicity against human A2780 cells after 48 hrs by SRB assay. Format: functional. The following applies: A2780, 48 h. A digest of the protocol:
(§1)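 Cells from human breast, oral, ovary, colon, lung, prostate and cervix cancer lines were tested by sulforhodamine B assay. GI50 is 50% growth inhibition, given as mean ± SEM of three determinations. Activity cutoff was GI50 ≤10^-5 M. Adriamycin served as positive control.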
On the technique in general: In SRB staining, fixed cells bind dye roughly in proportion to their protein.

For assay [4], the system named is A-375. The experiment in a line: Induction of mitochondrial dysfunction in human A375 cells assessed as increase in cytosolic cytochrome c level at 4 uM after 24 hrs by Western blot analysis. Format: functional, cell-based. A digest of the protocol:
(§2)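 A375 cells were treated at 4 µM for 24 h, then p53 or cytosolic cytochrome c levels were measured by Western blot. β-Actin served as loading control. Controls were untreated cells and untreated cells plus DMSO.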
In general terms: Immunoblotting shows a protein as a band on a membrane.

Assay [5] can be described thus: Cytotoxicity against human Gurav cells after 48 hrs by SRB assay. Format: functional. A digest of the protocol:
as §1

Assay [6] deals with A-375. The experiment in a line: Cell cycle arrest in human A375 cells assessed as accumulation at S phase at 4 uM after 24 hrs by propidium iodide staining based FACS analysis (reference value: 12.04 to 15.67%). The class given is functional. A general note: In flow cytometry, cells or beads pass a laser one at a time.
The subject of assay [7] is Nucleic Acid. The experiment in a line: Inhibition of BamH1-induced DNA cleavage activity in Escherichia coli pBR322 at 4 uM after 24 hrs by agarose gel electrophoresis. Format: nucleic-acid assay. The gist of the method: (§3)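 pBR322 plasmid DNA was incubated with compound at 2–32 µM and then digested with BamHI. Restriction-digestion inhibition was judged against cut (BamHI, no compound) and uncut vector lanes.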

Assay [8] concerns SiHa. The experiment in a line: Cytotoxicity against human SiHa cells after 48 hrs by SRB assay. Format: functional. The gist of the method: as §1
The nature of assay [9]: Cytotoxicity against human DWD cells after 48 hrs by SRB assay. The class given is functional. The gist of the method:
as §1

Assay [10] deals with A-375. The assay can be described thus: Induction of apoptosis in human A375 cells assessed as PARP cleavage at 4 uM after 24 hrs by Western blot analysis.
For assay [11], the system named is A-375. The experiment in a line: Cell cycle arrest in human A375 cells assessed as accumulation at G2/M phase at 4 uM after 24 hrs by propidium iodide staining based FACS analysis (reference value: 17.65 to 23.26%). The class given is functional.
The test system of assay [12] is PC-3. The assay can be described thus: Cytotoxicity against human PC3 cells after 48 hrs by SRB assay. Format: functional. The following applies: PC-3, 48 h. The gist of the method:
as §1

Assay [13] has as its system A549. The experiment in a line: Cytotoxicity against human A549 cells after 48 hrs by SRB assay. The class given is functional. The following applies: A549, 48 h. The gist of the method: as §1
The test system of assay [14] is A-375. The assay can be described thus: Upregulation of p53 gene expression in human A375 cells at 4 uM after 24 hrs by Western blot analysis. Format: functional, cell-based. The gist of the method:
as §2

Assay [15] concerns KB. The experiment in a line: Cytotoxicity against human KB cells after 48 hrs by SRB assay. The class given is functional. A digest of the protocol: as §1
In assay [16] the test system is COLO 205. The assay can be described thus: Cytotoxicity against human COLO205 cells after 48 hrs by SRB assay. Format: functional. The following applies: COLO 205, 48 h. The gist of the method: as §1
The subject of assay [17] is A-375. The assay can be described thus: Cell cycle arrest in human A375 cells assessed as accumulation at G0/G1 phase at 4 uM after 24 hrs by propidium iodide staining based FACS analysis (reference value: 64.7 to 66.26%). Format: functional.
The test system of assay [18] is A-375. The experiment in a line: Cytotoxicity against human A375 cells after 24 hrs by MTT assay. The class given is functional, cell-based. The following applies: A-375, 24 h. A digest of the protocol: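 MTT proliferation assay on A375 cells, with the IC50 derived from it.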
For assay [19], the system named is MCF7. The assay can be described thus: Cytotoxicity against human MCF7 cells after 48 hrs by SRB assay. The class given is functional. The following applies: MCF7, 48 h. A digest of the protocol:
as §1

The test system of assay [20] is HOP-62. The experiment in a line: Cytotoxicity against human HOP62 cells after 48 hrs by SRB assay. Format: functional. The following applies: HOP-62, 48 h. A digest of the protocol:
as §1

The subject of assay [21] is A-375. The assay can be described thus: Induction of apoptosis in human A375 cells at 4 uM after 24 hrs by FACS analysis (reference value: 5.61%). The class given is functional.
Assay [22] deals with ZR-75-1. The assay can be described thus: Cytotoxicity against human ZR-75-1 cells after 48 hrs by SRB assay. The class given is functional. The following applies: ZR-75-1, 48 h. A digest of the protocol: as §1
Assay [23] deals with Nucleic Acid. The assay can be described thus: Inhibition of BamH1-induced DNA cleavage activity in Escherichia coli pBR322 at 8 uM after 24 hrs by agarose gel electrophoresis. The class given is nucleic-acid assay. A digest of the protocol: as §3
Assay [24] concerns Nucleic Acid. The experiment in a line: Inhibition of BamH1-induced DNA cleavage activity in Escherichia coli pBR322 at 16 uM after 24 hrs by agarose gel electrophoresis. The class given is nucleic-acid assay. A digest of the protocol: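 RED100 restriction-digestion assay: pBR322 vector DNA incubated with compound at 2, 4, 8, 16 and 32 µM, then digested with BamHI. Lanes are compared with uncut vector and with vector cut by BamHI without compound. DNA binding is read as inhibition of BamHI cleavage.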

Experimental findings from ChEMBL document CHEMBL1800030, “Synthesis and biological evaluation of anilino substituted pyrimidine linked pyrrolobenzodiazepines as potential anticancer agents” (Bioorg Med Chem Lett, 2010) are described below.

The source made the active and inactive calls. A value given as a limit tells only on which side of the number the result lay.

The term ΔTm denotes the change in melting temperature against a reference sample. The term GI50 denotes the concentration that inhibits growth by half. A low value points to more potent growth inhibition. Usually IC50 stands for the concentration that gives 50% inhibition. Low values mean greater potency, high ones weaker potency. For the compound `COc1cc2c(cc1OCCCCC(=O)Nc1ccc(C)c(Nc3nccc(-c4cccnc4)n3)c1)N=C[C@@H]1CCCN1C2=O`, the ΔTm in [1] amounted to 2.1 °C. For the same compound, the viability at 4 µM in [2] worked out at 72%. Also, the GI50 in assay [3] is 2400 nM; in assay [5], below 100 nM; in [8], 2200 nM; in [9], 2500 nM; in assay [12], 2030 nM; in [13] it was 2300 nM. In addition, the GI50 turned out to be 180 nM in assay [15]; 2300 nM in [16]; 170 nM in assay [19]; 160 nM in assay [20]; 170 nM in [22]. The outcome in assay [4], in assay [10] and in [14] was Active. In addition, the Activity in [6] is on record as 13.98%; in assay [11] it was 6.47%; in [17] it was 80.98%; in [21] it was 41.59%. Moreover, in assay [7], the inhibition result is “inactive”. Further, half-maximal inhibition in [18] (IC50) required 5500 nM.

Turning to `COc1cc2c(cc1OCc1ccc(C(=O)Nc3ccc(C)c(Nc4nccc(-c5cccnc5)n4)c3)cc1)N=C[C@@H]1C[C@H](F)CN1C2=O`, in assay [1], the ΔTm stood at 7.1 °C. Further, the viability at 4 µM in [2] is 33.7%. Also, the GI50 in [3] is 130 nM; in assay [5], 130 nM; in assay [8], 120 nM; in [9] it was 140 nM; in assay [12], 140 nM; in [13] it was 160 nM. The GI50 is 120 nM in assay [15]; below 100 nM in assay [16]; below 100 nM in assay [19]; 150 nM in assay [20]; 150 nM in assay [22]. The result in assay [4], in assay [10] and in [14] was Active. The inhibition result in assay [23] was “Active”. For the same compound, the Activity is on record as 0.2% in assay [6], 0.16% in assay [11], 98.44% in [17] and 83.86% in assay [21]. Besides, in [7], the inhibition result is “inactive”. This compound showed an IC50 in assay [18] of 160 nM.

On to `COc1cccc2c1C(=O)c1c(O)c3c(c(O)c1C2=O)C[C@@](O)(C(=O)CO)C[C@@H]3O[C@H]1C[C@H](N)[C@H](O)[C@H](C)O1` [DOXORUBICIN], for which the 50% growth inhibitory concentration (GI50) was below 100 nM in assay [3]; 120 nM in [5]; 2100 nM in assay [8]; below 100 nM in assay [9]; 170 nM in assay [12]; 150 nM in assay [13]. For the same compound, the GI50 in [15] is 110 nM; in assay [16] it was below 100 nM; in [19], below 100 nM; in [20], 140 nM; in assay [22], 130 nM.

Regarding `COc1cc2c(cc1O)N=C[C@@H]1CCCN1C2=O`, the ΔTm in [1] was found to be 0.7 °C. For the same compound, the GI50 in [3] amounted to 140 nM; in assay [5] it was 160 nM; in assay [8], 170 nM; in [12], 200 nM; in assay [13], 160 nM; in assay [15], 170 nM. For the same compound, the GI50 in [16] is 110 nM; in assay [19] it was 170 nM; in [20], 150 nM. In addition, the inhibition result in assay [24] was “Active”.

For `COc1cc2c(cc1OCCCCC(=O)Nc1ccc(C)c(Nc3nccc(-c4cc(OC)c(OC)c(OC)c4)n3)c1)N=C[C@@H]1C[C@H](F)CN1C2=O`, in assay [1], the ΔTm came to 2.5 °C. Besides, the viability at 4 µM in [2] is 64.9%. The GI50 was found to be 180 nM in assay [3]; 150 nM in [5]; 1800 nM in [8]; 180 nM in assay [9]; 170 nM in [12]; 2500 nM in assay [13]. Also, the GI50 is 170 nM in assay [15]; 2100 nM in assay [16]; 160 nM in [19]; 120 nM in assay [20]; 2700 nM in assay [22]. In addition, the result in assay [4], in [10] and in [14] was Active. For the same compound, the Activity was found to be 17.19% in assay [6], 6.04% in [11], 76.76% in assay [17] and 36.15% in [21]. The inhibition result in assay [7] was “inactive”. Besides, 5600 nM corresponded to half-maximal inhibition in assay [18] (IC50).

Turning to `COc1cc2c(cc1OCc1ccc(C(=O)Nc3ccc(C)c(Nc4nccc(-c5cccnc5)n4)c3)cc1)N=C[C@@H]1CCCN1C2=O`, the ΔTm in assay [1] was 6.8 °C. Also, the viability at 4 µM in [2] was 48%. Further, the GI50 was 130 nM in [3]; below 100 nM in assay [5]; 170 nM in assay [8]; 130 nM in assay [9]; 150 nM in assay [12]; 140 nM in assay [13]. Besides, the 50% growth inhibitory concentration (GI50) in assay [15] was determined as 140 nM; in [16], 120 nM; in assay [19] it was 140 nM; in assay [20] it was 170 nM; in assay [22], 160 nM. In addition, the outcome in [4], in [10] and in assay [14] was Active. The inhibition result in assay [23] is “Active”. Also, the Activity is 13.55% in assay [6], 5.67% in assay [11], 80.98% in assay [17] and 49.7% in assay [21]. In [7], the inhibition result was “inactive”. Further, the IC50 in assay [18] turned out to be 1100 nM.

On to `COc1cc2c(cc1OCCCCC(=O)Nc1ccc(C)c(Nc3nccc(-c4cc(OC)c(OC)c(OC)c4)n3)c1)N=C[C@@H]1CCCN1C2=O`, for which the ΔTm in assay [1] amounted to 1.4 °C. For the same compound, the GI50 in assay [3] was determined as 180 nM; in [5] it was 2000 nM; in [8] it was 1800 nM; in assay [9] it was 1800 nM; in [12] it was 1800 nM; in assay [13], 2300 nM. The GI50 was 170 nM in assay [15]; 2300 nM in [16]; 2000 nM in assay [19]; 2400 nM in assay [20]; 2600 nM in assay [22].

Consider `Cc1ccc(NC(=O)c2ccc(CBr)cc2)cc1Nc1nccc(-c2cccnc2)n1`, for which the values for the Activity in assay [6], in assay [11] and in [17] were 11%, 21% and 68%, respectively.
